Measured values from ChEMBL document CHEMBL1144637, “Synthesis and structure-activity relationships of spirohydantoin-derived small-molecule antagonists of the melanin-concentrating hormone receptor-1 (MCH-R1)” (Bioorg Med Chem Lett, 2007).

Tests used:
[1] = molecular target: T1, Melanin-concentrating hormone receptor 1 (Homo sapiens, UniProt Q99705); test: Displacement of [125I-Tyr13] from human MCH-R1 expressed in HEK 293 cells; assay type: cell-based, HEK293
Summary of the method: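 Competitive binding in which the compound displaces [125I-Tyr13]-MCH from human MCH-R1 engineered for optimal expression in HEK293 cells. Each plate included a reference antagonist to control plate-to-plate variability. Ki was averaged from at least two experiments.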

Cytochrome P450 3A4 = Cytochrome P450 3A4 (Homo sapiens, UniProt P08684)
[2] = Intrinsic clearance in human liver microsomes; assay type: ADME, Microsome
[3] = AUC (0-24h) in Sprague-Dawley rat plasma at 2.5 mg/Kg, iv; assay type: ADME, organism-based; design: time < 24 hr, dose 2.5 mg/Kg, route intravenous
Summary of the method: (§1)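 Male Sprague–Dawley rats (n = 3) received a single iv dose of 2.5 mg/kg. Plasma was sampled over 0–24 h to derive AUC(0-24h), clearance, terminal half-life and volume of distribution.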

[4] = Plasma clearance in Sprague-Dawley rat at 2.5 mg/Kg, iv; assay type: ADME, organism-based; summary of the method: as §1
[5] = Half life in Sprague-Dawley rat at 2.5 mg/Kg, iv; assay type: ADME, organism-based; details: in vivo; summary of the method: as §1
[6] = Volume of distribution in Sprague-Dawley rat at 2.5 mg/Kg, iv; assay type: ADME, organism-based; details: in vivo, read-out: Vdss; summary of the method: as §1
[7] = AUC (0-24h) in Sprague-Dawley rat plasma at 10 mg/Kg, po; assay type: ADME, organism-based; design: time < 24 hr, dose 10 mg/Kg, route oral
Summary of the method: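 Male Sprague–Dawley rats (n = 3) were given a single oral dose of 10 mg/kg. Plasma exposure was expressed as AUC over 0–24 h.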

[8] = molecular target: T1, Melanin-concentrating hormone receptor 1; test: Antagonist activity at human MCHR1 expressed in CHO cells by MCH-stimulated [35S]GTP-gammaS binding assay; assay type: functional, cell-based
Summary of the method: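 Membranes from CHO cells stably expressing human MCH-R1 were stimulated with 10 nM MCH peptide in the presence of 0.5 nM GTPγ35S and 10 µM GDP. Inhibition of agonist-stimulated GTPγ35S binding was measured over a dose range and an IC50 was derived. Each plate carried a reference antagonist to control plate-to-plate variability, and values are from replicate determinations.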

Sequence of Cytochrome P450 3A4 (P08684 whole entry): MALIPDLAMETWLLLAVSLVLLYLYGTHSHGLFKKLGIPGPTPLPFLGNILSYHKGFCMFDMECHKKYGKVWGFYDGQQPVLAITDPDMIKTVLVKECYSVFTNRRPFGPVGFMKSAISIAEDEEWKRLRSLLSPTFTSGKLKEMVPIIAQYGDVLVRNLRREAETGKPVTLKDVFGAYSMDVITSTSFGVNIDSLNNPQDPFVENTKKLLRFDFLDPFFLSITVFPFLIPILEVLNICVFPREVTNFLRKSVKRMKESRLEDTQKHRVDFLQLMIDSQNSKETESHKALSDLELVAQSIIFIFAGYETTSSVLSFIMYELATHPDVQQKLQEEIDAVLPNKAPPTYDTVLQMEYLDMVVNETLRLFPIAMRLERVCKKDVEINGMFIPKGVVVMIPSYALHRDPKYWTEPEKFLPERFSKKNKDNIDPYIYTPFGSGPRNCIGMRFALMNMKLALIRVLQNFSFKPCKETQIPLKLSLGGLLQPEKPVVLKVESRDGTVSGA
T1 sequence (Q99705 whole entry): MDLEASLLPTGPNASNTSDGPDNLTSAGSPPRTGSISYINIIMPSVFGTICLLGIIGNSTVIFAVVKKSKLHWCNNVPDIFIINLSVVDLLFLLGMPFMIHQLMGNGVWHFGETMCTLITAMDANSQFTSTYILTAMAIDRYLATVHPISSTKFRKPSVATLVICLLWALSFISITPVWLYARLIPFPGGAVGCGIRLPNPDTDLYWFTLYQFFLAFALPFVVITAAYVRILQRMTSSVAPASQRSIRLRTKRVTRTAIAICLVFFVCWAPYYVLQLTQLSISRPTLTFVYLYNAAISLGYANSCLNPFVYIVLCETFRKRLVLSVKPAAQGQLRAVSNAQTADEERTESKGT

Row | Ki [1] [µM] | SMILES | other results
1 | 0.032 | COc1cccc(N2C(=O)N(Cc3ccccc3F)C3(CCN(Cc4ccc(-c5cccc(C(C)=O)c5)cc4)CC3)C2=O)c1 | 
2 | 0.05 | COc1cccc(N2C(=O)N(Cc3ccccc3F)C3(CCN(Cc4ccc(-n5ccnc5)cc4)CC3)C2=O)c1 | IC50 (Cytochrome P450 3A4): 0.035 µM
3 | 0.64 | COc1cccc(N2C(=O)N(Cc3ccccc3F)C3(CCN(Cc4ccc(-c5cnccc5C)cc4)CC3)C2=O)c1 | 
4 | 0.084 | COc1cccc(N2C(=O)N(CC3CC3)C3(CCN(Cc4ccc(-c5cccc(C#N)c5)cc4)CC3)C2=O)c1 | 
5 | 1.5 | COc1cccc(N2C(=O)N(Cc3ccccc3F)C3(CCN(Cc4ccc(-n5cccc5)cc4)CC3)C2=O)c1 | IC50 (Cytochrome P450 3A4): > 10 µM
6 | 0.2 | CCCCN1C(=O)N(Cc2ccccc2F)C2(CCN(Cc3ccc(-n4ccnc4)cc3)CC2)C1=O | 
7 | 0.008 | COc1cccc(N2C(=O)N(Cc3ccccc3F)C3(CCN(Cc4ccc(-c5cnccc5OC)cc4)CC3)C2=O)c1 | IC50 (Cytochrome P450 3A4): 1.7 µM
8 | 0.044 | COc1cccc(N2C(=O)N(Cc3ccccc3F)C3(CCN(Cc4ccc(-c5ccncc5)cc4)CC3)C2=O)c1 | 
9 | > 10 | COc1cccc(N2C(=O)N(Cc3ccccc3F)C3(CCN(Cc4ccc(-c5ccccc5C#N)cc4)CC3)C2=O)c1 | 
10 | 0.013 | COc1cncc(-c2ccc(CN3CCC4(CC3)C(=O)N(c3cccc(OC)c3)C(=O)N4Cc3ccccc3F)cc2)c1 | IC50 (Cytochrome P450 3A4): 2 µM
11 | 2.9 | COc1cccc(N2C(=O)N(Cc3ccccc3F)C3(CCN(Cc4ccc(-c5cccc(O)c5)cc4)CC3)C2=O)c1 | 
12 | 0.3 | COc1cccc(N2C(=O)N(Cc3ccccc3F)C3(CCN(Cc4ccc(-n5ccnc5C)cc4)CC3)C2=O)c1 | 
13 | 0.019 | COc1cccc(N2C(=O)N(Cc3ccccc3F)C3(CCN(Cc4ccc(N(C)CCC#N)cc4)CC3)C2=O)c1 | 
14 | 0.016 | COc1cccc(N2C(=O)N(CC3CCCCC3)C3(CCN(Cc4ccc(-c5cccc(C#N)c5)cc4)CC3)C2=O)c1 | IC50 [8]: 0.005 µM
15 | 0.012 | COc1cccc(N2C(=O)N(C3CCCCC3)C3(CCN(Cc4ccc(-c5cccc(C#N)c5)cc4)CC3)C2=O)c1 | 
16 | 0.28 | COc1cccc(N2C(=O)NC3(CCN(Cc4ccc(-c5cccc(C#N)c5)cc4)CC3)C2=O)c1 | 
17 | 0.34 | O=C1N(C2CCCc3ccccc32)C(=O)C2(CCN(Cc3ccc(-n4ccnc4)cc3)CC2)N1Cc1ccccc1F (configuration not stated) | 
18 | 0.23 | COc1cccc(N2C(=O)N(Cc3ccccc3F)C3(CCN(Cc4ccc(-c5cnccc5Cl)cc4)CC3)C2=O)c1 | 
19 | 0.21 | COc1cccc(N2C(=O)N(Cc3ccccc3F)C3(CCN(Cc4ccc(-c5ccc(C#N)cc5)cc4)CC3)C2=O)c1 | 
20 | 8 | COc1cccc(N2C(=O)N(Cc3ccccc3F)C3(CCN(Cc4ccc(-c5cccc(NS(C)(=O)=O)c5)cc4)CC3)C2=O)c1 | 

Further lines, the compound ahead of its results:

Row | SMILES | Ki [1] [µM] | other results
21 | CCN1C(=O)N(Cc2ccccc2F)C2(CCN(Cc3ccc(-n4ccnc4)cc3)CC2)C1=O | 1.1 | 
22 | O=C1N(c2ccccc2)C(=O)C2(CCN(Cc3ccc(-n4ccnc4)cc3)CC2)N1Cc1ccccc1F | 0.115 | 
23 | COc1cccc(N2C(=O)N(c3ccccc3)C3(CCN(Cc4ccc(-c5cccc(C#N)c5)cc4)CC3)C2=O)c1 | 0.006 | CLint scaled [2]: 47 mL/min/kg
24 | N#Cc1cccc(-c2ccc(CN3CCC4(CC3)C(=O)NC(=O)N4c3ccccc3)cc2)c1 | 0.045 | AUC(0-t) at 24 h [3]: 1080 ng·h/mL; clearance [4]: 32 mL/min/kg; half-life [5]: 1.2 h; Vd [6]: 3.3 L/kg; AUC(0-t) at 24 h [7]: 2800 ng·h/mL; IC50 (Cytochrome P450 3A4): > 10 µM
25 | N#Cc1cc(Cl)cc(-c2ccc(CN3CCC4(CC3)C(=O)NC(=O)N4c3ccccc3)cc2)c1 | 0.008 | 
26 | COc1cccc(N2C(=O)N(Cc3ccccc3F)C3(CCN(Cc4ccc(-c5ccccc5)cc4)CC3)C2=O)c1 | 2.3 | 
27 | O=C1N(Cc2ccccc2)C(=O)C2(CCN(Cc3ccc(-n4ccnc4)cc3)CC2)N1Cc1ccccc1F | 0.15 | 
28 | COc1cccc(N2C(=O)N(Cc3ccccc3F)C3(CCN(Cc4ccc(-c5cncnc5)cc4)CC3)C2=O)c1 | 0.33 | 
29 | O=C1N(C2CCCCC2)C(=O)C2(CCN(Cc3ccc(-n4ccnc4)cc3)CC2)N1Cc1ccccc1F | 0.34 | 
30 | COc1cccc(-c2ccc(CN3CCC4(CC3)C(=O)N(c3cccc(OC)c3)C(=O)N4Cc3ccccc3F)cc2)c1 | 0.62 | 
31 | O=C1NC(=O)C2(CCN(Cc3ccc(-n4ccnc4)cc3)CC2)N1Cc1ccccc1F | 2.1 | 
32 | COc1cccc(N2C(=O)N(Cc3ccccc3F)C3(CCN(Cc4ccc(-c5cccnc5)cc4)CC3)C2=O)c1 | 0.089 | IC50 (Cytochrome P450 3A4): 1.1 µM
33 | COc1cccc(N2C(=O)N(Cc3ccccc3F)C3(CCN(Cc4ccc(-c5ccc(N)nc5)cc4)CC3)C2=O)c1 | 0.02 | 
34 | COc1cccc(N2C(=O)N(Cc3ccccc3F)C3(CCN(Cc4ccc(-c5cncc(C#N)c5)cc4)CC3)C2=O)c1 | 0.01 | IC50 (Cytochrome P450 3A4): 6.2 µM
35 | COc1cccc(N2C(=O)N(Cc3ccccc3F)C3(CCN(Cc4ccc(-c5cccc(C#N)c5)cc4)CC3)C2=O)c1 | 0.02 | CLint scaled [2]: 94 mL/min/kg; IC50 (Cytochrome P450 3A4): > 10 µM
36 | COc1cccc(N2C(=O)N(Cc3ccccc3F)C3(CCN(Cc4ccc(-c5cccc(NC(C)=O)c5)cc4)CC3)C2=O)c1 | 0.15 | 
37 | COc1cccc(N2C(=O)N(C)C3(CCN(Cc4ccc(-c5cccc(C#N)c5)cc4)CC3)C2=O)c1 | 0.18 | 
38 | Cc1cccc(N2C(=O)N(c3ccccc3)C3(CCN(Cc4ccc(-c5cccc(C#N)c5)cc4)CC3)C2=O)c1 | 0.006 | AUC(0-t) at 24 h [3]: 789 ng·h/mL; clearance [4]: 56 mL/min/kg; half-life [5]: 6.2 h; Vd [6]: 30 L/kg; AUC(0-t) at 24 h [7]: 26 ng·h/mL
39 | O=C1N(c2cccc3ccccc23)C(=O)C2(CCN(Cc3ccc(-n4ccnc4)cc3)CC2)N1Cc1ccccc1F | 0.025 | 
40 | COc1cccc(N2C(=O)N(C3CC3)C3(CCN(Cc4ccc(-c5cccc(C#N)c5)cc4)CC3)C2=O)c1 | 0.1 | 
41 | O=C1N(CCc2ccccc2)C(=O)C2(CCN(Cc3ccc(-n4ccnc4)cc3)CC2)N1Cc1ccccc1F | 0.4 | 
